Measurements as given in PMC9635392 (International Journal of Nanomedicine, 2022).
Where a name gives a salt, the structure may show the parent alone.

Assays:
Swiss albino mice = assay: In vivo biodistribution study; settings: 5 mg/kg intravenously
[1] = system: PLC/PRF/5 hepatocellular carcinoma cells; assay: MTT cytotoxicity assay; type: cell-based, Human
Summary of the method: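 PLC/PRF/5 cells grown in DMEM with 10% FBS and penicillin/streptomycin at 37°C, 5% CO2. Seeded at 7×10^3 cells/well in triplicate and left 24 h. Treated 24 h or 48 h with test compound (DMSO stock diluted in DMEM) or nanoparticle formulations (DMEM-suspended, sonicated 10 min). MTT added for 3 h, formazan dissolved in isopropanol, A570 read. Untreated cells set at 100%. IC50 from curve fitting.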

CNC(=O)c1cc(Oc2ccc(NC(=O)Nc3ccc(Cl)c(C(F)(F)F)c3)cc2)ccn1 [SRFT, Sorafenib tosylate]
sorafenib distribution liver vs kidneys, first hour (Swiss albino mice; 1 h): accumulated in the kidneys was higher compared to liver
sorafenib distribution liver vs kidneys at 48 h (Swiss albino mice; 48 h): in kidneys at 48 h was higher than in the liver
IC50 ([1]; Homo sapiens, PLC-PRF-5): 6 to 8 µM
cytotoxicity ([1]; PLC/PRF/5, 4–12 µM, 24 h and 48 h): concentration-dependent cytotoxicity
